This note sets out measurements from ChEMBL document CHEMBL1828581 (J Med Chem, 2011).

Each structure is given as a SMILES string. Activity calls are given as the source filed them. No cut-off for these calls is given here. Bounds are passed on as bounds.

Series [1] is described as follows: Selectivity index, ratio of IC50 for CHO cells to IC50 for chloroquine-sensitive Plasmodium falciparum D10. It is filed as toxicity, cell-based. The note with it: hamster, read-out: Ratio IC50. A digest of the protocol: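 The D10 value came from parasite lactate dehydrogenase read-out on erythrocytic cultures, 10 two-fold dilutions from 100 ng/mL, with nonlinear dose–response fitting.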

The test system of series [2] is Plasmodium falciparum. Kind of series: Antimalarial activity against erythrocyte stages of chloroquine-resistant Plasmodium falciparum K1 infected in human erythrocytes by lactate dehydrogenase assay. It is filed as functional, organism-based. The procedure, abridged:
(§1)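 Asexual blood-stage P. falciparum in continuous culture (modified Trager–Jensen), read out by parasite lactate dehydrogenase. Stocks are 2 mg/mL in DMSO or methanol. […] IC50 comes from nonlinear dose–response fitting.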

In series [3] the test system is Plasmodium falciparum. Nature of the series: Resistance index, ratio of IC50 for chloroquine-resistant Plasmodium falciparum K1 to IC50 for chloroquine-sensitive Plasmodium falciparum D10. It is filed as functional. A digest of the protocol: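 Resistance index is the IC50 against the resistant strain divided by the IC50 against D10. Both IC50s come from the lactate dehydrogenase growth assay on asexual blood stages, run by the same serial-dilution protocol.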

In series [4] the test system is CHO. Nature of the series: Cytotoxicity against CHO cells by MTT assay. It is filed as cell-based. To be noted: Cricetulus griseus. A digest of the protocol: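 CHO cells, MTT colorimetric growth read-out. Compound from a 2 mg/mL stock, tested from 100 μg/mL in 10-fold serial dilutions in complete medium (5 concentrations, lowest 0.01 μg/mL). Emetine reference. IC50 from nonlinear dose–response fitting; mean ± SEM, n = 3.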

Series [5] in a line: Dissociation constant, pKa of the compound with basic tertiary amino group by pH titration method. It is filed as physicochemical.
Series [6] in a line: Inhibition of beta-hematin formation assessed as equivalents of drug relative to hematin for 50% inhibition at pH 4.5 by BHIA assay. It is filed as functional. A digest of the protocol: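 β-Hematin formation mediated by 4.5 M acetate, pH 4.5, in a 96-well plate format. Unconverted hematin is dissolved with 5% (v/v) aqueous pyridine at pH 7.5, which leaves β-hematin undissolved. Result expressed as equivalents of compound relative to hematin at 50% inhibition.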

The nature of series [7]: Dissociation constant, pKa of the compound with quinoline heteroaromatic N atom by pH titration method. It is filed as physicochemical.
Series [8] deals with Plasmodium falciparum. Kind of series: Antimalarial activity against erythrocyte stages of chloroquine-sensitive Plasmodium falciparum D10 infected in human erythrocytes by lactate dehydrogenase assay. It is filed as functional, organism-based. A digest of the protocol:
as §1

Series [9] addresses T1, Chloroquine resistance transporter (Plasmodium falciparum) (UniProt Q9N623).
T1 sequence (whole entry): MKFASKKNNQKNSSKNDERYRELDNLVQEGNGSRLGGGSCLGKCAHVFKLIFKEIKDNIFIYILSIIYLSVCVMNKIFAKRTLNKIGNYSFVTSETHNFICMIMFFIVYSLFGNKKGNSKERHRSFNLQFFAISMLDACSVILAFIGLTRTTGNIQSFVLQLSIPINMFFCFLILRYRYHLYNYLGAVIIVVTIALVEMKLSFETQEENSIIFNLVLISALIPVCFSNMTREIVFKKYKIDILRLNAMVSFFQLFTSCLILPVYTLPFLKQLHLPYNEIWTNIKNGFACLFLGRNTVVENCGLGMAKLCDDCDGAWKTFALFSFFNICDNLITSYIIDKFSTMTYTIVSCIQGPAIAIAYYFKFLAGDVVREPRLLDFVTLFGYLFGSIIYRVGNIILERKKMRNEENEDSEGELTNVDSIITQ
Kind of series: Inhibition of chloroquine-sensitive Plasmodium falciparum D10 chloroquine resistance transporter expressed in xenopus laevis oocytes assessed as inhibition of [3H]chloroquine uptake after 1 to 2 hrs. It is filed as cell-based. To be noted: Oocyte.

For `CN(Cc1ccc(CNc2ccnc3cc(Cl)ccc23)cc1)Cc1ccc(N(C)C)cc1`, the selectivity ratio in series [1] was more than 4790. Also, the IC50 is 36 nM in series [2], more than 225000 nM in series [4], 0.4 equivalents in [6] and 47 nM in [8]. Moreover, the “Ratio IC50” value in series [3] is recorded as 0.8. Moreover, the pKa in series [5] came to 9.66; in series [7] it was 7.33.

As to `CN(Cc1ccc(Cl)cc1)Cc1ccc(CNc2ccnc3cc(Cl)ccc23)cc1`, the IC50 in [2] is more than 10 µg/mL; in [6], 0.34 equivalents; in series [8] it was more than 0.1 µg/mL. Moreover, the pKa turned out to be 9.74 in series [5] and 7.44 in series [7].

Turning to `CN(Cc1ccc(Cl)cc1)Cc1cccc(CNc2ccnc3cc(Cl)ccc23)c1`, the IC50 in series [2] worked out at 85 nM; in series [6] it was 0.66 equivalents; in series [8], 138 nM. For the same molecule, the “Ratio IC50” value in [3] was determined as 0.6. For the same molecule, the pKa in series [5] is 9.89; in series [7], 7.55.

In turn, `CC[C@H]1CN2CCc3cc(OC)c(OC)cc3[C@@H]2C[C@@H]1C[C@H]1NCCc2cc(OC)c(OC)cc21` [EMETINE] showed an IC50 in [4] of 80 nM.

As for `COc1ccc(CN(C)Cc2ccc(CNc3ccnc4cc(Cl)ccc34)cc2)cc1`, the IC50 in series [2] was 88 nM; in series [6], 1.44 equivalents; in series [8], 130 nM. Moreover, the “Ratio IC50” value in series [3] came to 0.7. Also, the pKa in series [5] amounted to 9.7; in series [7], 7.44.

As for `CN(Cc1ccc(N(C)C)cc1)Cc1ccccc1CNc1ccnc2cc(Cl)ccc12`, the IC50 in series [2] came out at 149 nM; in [6], 0.48 equivalents; in [8], 178 nM. The “Ratio IC50” value in series [3] is listed as 0.8. For the same molecule, the pKa in series [5] was determined as 9.71; in series [7], 7.4.

Turning to `CN(Cc1ccc(Cl)cc1)Cc1ccccc1CNc1ccnc2cc(Cl)ccc12`, the IC50 in series [2] turned out to be 1130 nM; in series [6], 1.4 equivalents. Also, the pKa in [5] came to 9.6; in series [7], 7.44.

`CCN(CC)CCCC(C)Nc1ccnc2cc(Cl)ccc12` (stereo not given) [CHLOROQUINE]: in [9], the inhibition entry is “Active”. Also, the IC50 in series [6] was 1.9 equivalents.

With `CN(Cc1ccc(N(C)C)cc1)Cc1cccc(CNc2ccnc3cc(Cl)ccc23)c1`, the results for the IC50 in series [2], in series [6] and in [8] were 281 nM, 0.5 equivalents and more than 0.1 µg/mL, respectively. Moreover, the values for the pKa in [5] and in series [7] were 9.67 and 7.36, respectively.

For `COc1ccc(CN(C)Cc2cccc(CNc3ccnc4cc(Cl)ccc34)c2)cc1`, the figures for the IC50 in series [2], in series [6] and in series [8] were 120 nM, 0.52 equivalents and 91 nM, respectively. Besides, in series [3], the “Ratio IC50” value is listed as 1.3. Also, the figures for the pKa in [5] and in [7] were 9.67 and 7.38, respectively.

Regarding `COc1ccc(CN(C)Cc2ccccc2CNc2ccnc3cc(Cl)ccc23)cc1`, the IC50 turned out to be 134 nM in series [2], 0.46 equivalents in series [6] and 175 nM in series [8]. In series [3], the “Ratio IC50” value is 0.8. For the same molecule, the pKa in series [5] was determined as 9.85; in series [7], 7.47.

By pKa is commonly meant the negative logarithm of the acid dissociation constant. Low readings indicate a stronger acid or weaker base, high ones a weaker acid or stronger base.
